# How the values were obtained:
# Rattus norvegicus = species: Rattus norvegicus; conditions: 3 uM
# [1] = biological target: Serine/threonine-protein kinase 3 (Homo sapiens) (UniProt Q13188); assay: Inhibition of MST2 at 3 uM
# [2] = biological target: Muscarinic acetylcholine receptor M3 (Homo sapiens) (UniProt P20309); assay: Inhibition of human muscarinic M3 receptor at 3 uM
# [3] = biological target: Prostaglandin E2 receptor EP4 subtype (Homo sapiens) (UniProt P35408); assay: Inhibition of human prostanoid EP4 receptor at 3 uM
# Sequence of Prostaglandin E2 receptor EP4 subtype (Homo sapiens) (P35408 whole entry): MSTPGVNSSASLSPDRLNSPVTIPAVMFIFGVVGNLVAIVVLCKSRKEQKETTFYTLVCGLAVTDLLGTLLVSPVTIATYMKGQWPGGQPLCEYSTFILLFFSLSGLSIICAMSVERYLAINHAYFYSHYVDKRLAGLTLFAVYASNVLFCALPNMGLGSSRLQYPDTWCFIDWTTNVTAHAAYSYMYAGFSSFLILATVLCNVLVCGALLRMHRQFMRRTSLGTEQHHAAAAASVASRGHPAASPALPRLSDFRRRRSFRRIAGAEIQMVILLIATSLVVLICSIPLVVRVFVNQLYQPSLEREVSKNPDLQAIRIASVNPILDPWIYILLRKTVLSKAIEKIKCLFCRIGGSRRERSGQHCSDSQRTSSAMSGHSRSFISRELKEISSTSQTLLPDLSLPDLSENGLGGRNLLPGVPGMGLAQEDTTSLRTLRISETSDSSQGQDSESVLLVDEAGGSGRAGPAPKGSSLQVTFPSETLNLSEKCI
# Summary of the method: (§1)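 Counter-screen binding/enzyme panel at single 3 μM, n=2; results as percent inhibition. Species per target as listed (rat NMDA, GABAA sites; human receptors, transporters; rabbit ACE).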
# [4] = biological target: Cytoplasmic tyrosine-protein kinase BMX (Homo sapiens) (UniProt P51813); assay: Inhibition of BMX at 3 uM
# [5] = biological target: Serine/threonine-protein kinase PAK 5 (Homo sapiens) (UniProt Q9P286); assay: Inhibition of PAK7/PAK5 at 3 uM
# [6] = biological target: Tyrosine-protein kinase ITK/TSK (Homo sapiens) (UniProt Q08881); assay: Inhibition of ITK at 3 uM
# [7] = tested on: Proto-oncogene tyrosine-protein kinase receptor Ret (Homo sapiens), P07949 [M918T]; assay: Inhibition of RET M918T mutant at 3 uM
# [8] = biological target: Phosphatidylinositol 4-phosphate 3-kinase C2 domain-containing subunit beta (Homo sapiens) (UniProt O00750); assay: Inhibition of PIK3C2B at 3 uM
# [9] = biological target: Casein kinase II subunit alpha' (Homo sapiens) (UniProt P19784); assay: Inhibition of CSNK2A2 at 3 uM
# [10] = biological target: Receptor-interacting serine/threonine-protein kinase 2 (Homo sapiens) (UniProt O43353); assay: Inhibition of RIPK2 at 3 uM
# [11] = biological target: Misshapen-like kinase 1 (Homo sapiens) (UniProt Q8N4C8); assay: Inhibition of MINK at 3 uM
# [12] = biological target: Myosin light chain kinase 2, skeletal/cardiac muscle (Homo sapiens) (UniProt Q9H1R3); assay: Inhibition of MYLK2 at 3 uM
# [13] = biological target: SRSF protein kinase 3 (Homo sapiens) (UniProt Q9UPE1); assay: Inhibition of SRPK3 at 3 uM
# [14] = biological target: Mitogen-activated protein kinase 7 (Homo sapiens) (UniProt Q13164); assay: Inhibition of ERK5 at 3 uM
# Sequence of Mitogen-activated protein kinase 7 (Homo sapiens) (Q13164 2-816 limits assumed): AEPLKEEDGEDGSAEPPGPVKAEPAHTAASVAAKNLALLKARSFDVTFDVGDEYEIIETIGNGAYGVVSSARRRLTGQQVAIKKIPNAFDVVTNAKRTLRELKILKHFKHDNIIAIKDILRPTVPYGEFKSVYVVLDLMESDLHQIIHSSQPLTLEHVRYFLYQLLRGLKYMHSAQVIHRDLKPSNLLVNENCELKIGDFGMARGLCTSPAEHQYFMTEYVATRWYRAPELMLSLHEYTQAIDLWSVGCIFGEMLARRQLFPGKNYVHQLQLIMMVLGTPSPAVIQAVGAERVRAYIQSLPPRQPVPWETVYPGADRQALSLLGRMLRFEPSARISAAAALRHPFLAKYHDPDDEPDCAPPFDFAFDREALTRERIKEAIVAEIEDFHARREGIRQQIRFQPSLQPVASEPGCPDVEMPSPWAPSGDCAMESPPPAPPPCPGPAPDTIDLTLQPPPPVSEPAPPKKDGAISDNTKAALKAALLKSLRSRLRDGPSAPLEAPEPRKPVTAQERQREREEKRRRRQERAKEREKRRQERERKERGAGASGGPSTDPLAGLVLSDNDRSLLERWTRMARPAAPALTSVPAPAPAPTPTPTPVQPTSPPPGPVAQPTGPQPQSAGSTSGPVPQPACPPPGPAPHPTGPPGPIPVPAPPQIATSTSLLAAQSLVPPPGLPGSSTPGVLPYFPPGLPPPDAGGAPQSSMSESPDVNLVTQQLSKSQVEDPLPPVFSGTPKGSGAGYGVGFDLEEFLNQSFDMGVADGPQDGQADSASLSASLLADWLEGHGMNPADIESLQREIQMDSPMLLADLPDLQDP
# Summary of the method: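 Single-concentration kinase panel scoring: each value is the percentage of enzyme activity remaining relative to a DMSO-only control. An activity statistically indistinct from DMSO control was scored "no hit".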
# [15] = biological target: Adenosine receptor A2a (Homo sapiens) (UniProt P29274); assay: Inhibition of human adenosine A2A receptor at 3 uM
# Summary of the method: as §1
# [16] = biological target: Muscle, skeletal receptor tyrosine-protein kinase (Homo sapiens) (UniProt O15146); assay: Inhibition of MUSK at 3 uM
# [17] = biological target: STE20-like serine/threonine-protein kinase (Homo sapiens) (UniProt Q9H2G2); assay: Inhibition of SLK at 3 uM
# [18] = biological target: Maternal embryonic leucine zipper kinase (Homo sapiens) (UniProt Q14680); assay: Inhibition of MELK at 3 uM
# [19] = biological target: Dual specificity mitogen-activated protein kinase kinase 3 (Homo sapiens) (UniProt P46734); assay: Inhibition of MEK3 at 3 uM
# [20] = biological target: Sodium-dependent serotonin transporter (Homo sapiens) (UniProt P31645); assay: Inhibition of human SERT at 3 uM
# Sequence of Sodium-dependent serotonin transporter (Homo sapiens) (P31645 whole entry, looked up): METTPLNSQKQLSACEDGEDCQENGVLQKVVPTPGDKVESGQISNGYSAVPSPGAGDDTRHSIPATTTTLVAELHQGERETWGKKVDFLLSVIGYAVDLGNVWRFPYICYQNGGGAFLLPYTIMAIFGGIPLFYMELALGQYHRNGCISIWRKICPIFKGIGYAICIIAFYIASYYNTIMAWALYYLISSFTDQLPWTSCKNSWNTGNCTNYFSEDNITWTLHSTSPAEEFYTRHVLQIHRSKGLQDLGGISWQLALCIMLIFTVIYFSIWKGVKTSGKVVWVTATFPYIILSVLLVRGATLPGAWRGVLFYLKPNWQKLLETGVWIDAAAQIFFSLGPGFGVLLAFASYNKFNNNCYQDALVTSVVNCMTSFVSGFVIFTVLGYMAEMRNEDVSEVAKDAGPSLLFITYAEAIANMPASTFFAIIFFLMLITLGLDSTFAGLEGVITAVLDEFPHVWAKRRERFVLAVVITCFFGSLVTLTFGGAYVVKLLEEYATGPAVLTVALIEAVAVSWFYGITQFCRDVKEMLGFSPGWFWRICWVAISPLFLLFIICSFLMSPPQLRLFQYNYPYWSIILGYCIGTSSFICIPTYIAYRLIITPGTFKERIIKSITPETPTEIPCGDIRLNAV
# Mus musculus = species: Mus musculus; conditions: 3 uM
# [21] = biological target: Type-2 angiotensin II receptor (Homo sapiens) (UniProt P50052); assay: Inhibition of human AT2 receptor at 3 uM
# Sequence of Type-2 angiotensin II receptor (Homo sapiens) (P50052 whole entry): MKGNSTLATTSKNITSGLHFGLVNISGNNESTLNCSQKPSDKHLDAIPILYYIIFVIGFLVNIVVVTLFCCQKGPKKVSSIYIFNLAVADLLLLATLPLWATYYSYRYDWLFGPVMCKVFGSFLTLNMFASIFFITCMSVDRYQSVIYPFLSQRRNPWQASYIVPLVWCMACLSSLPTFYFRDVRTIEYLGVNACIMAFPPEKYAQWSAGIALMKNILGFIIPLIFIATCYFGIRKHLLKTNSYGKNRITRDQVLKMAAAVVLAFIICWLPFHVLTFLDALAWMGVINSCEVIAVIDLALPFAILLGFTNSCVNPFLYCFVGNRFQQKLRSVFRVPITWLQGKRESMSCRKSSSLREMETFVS
# Summary of the method: as §1
# [22] = biological target: Non-receptor tyrosine-protein kinase TNK1 (Homo sapiens) (UniProt Q13470); assay: Inhibition of TNK1 at 3 uM
# [23] = biological target: D(4) dopamine receptor (Homo sapiens) (UniProt P21917); assay: Inhibition of human dopamine D4 receptor at 3 uM
# Summary of the method: as §1
# [24] = biological target: Alpha-1D adrenergic receptor (Homo sapiens) (UniProt P25100); assay: Inhibition of human adrenergic Alpha-1D receptor at 3 uM
# Summary of the method: as §1
# CYP3A4 = CYP3A4 (Homo sapiens, UniProt P08684); assay: Inhibition of human CYP3A4 at 10 uM; type: ADME
# [25] = biological target: Rho-associated protein kinase 2 (Homo sapiens, UniProt O75116); assay: Inhibition of ROCK2
# [26] = biological target: cAMP-dependent protein kinase catalytic subunit PRKX (Homo sapiens) (UniProt P51817); assay: Inhibition of PRKX at 3 uM
# [27] = biological target: Dual specificity tyrosine-phosphorylation-regulated kinase 1B (Homo sapiens) (UniProt Q9Y463); assay: Inhibition of DYRK1B at 3 uM
# Sequence of Dual specificity tyrosine-phosphorylation-regulated kinase 1B (Homo sapiens) (Q9Y463 whole entry, looked up): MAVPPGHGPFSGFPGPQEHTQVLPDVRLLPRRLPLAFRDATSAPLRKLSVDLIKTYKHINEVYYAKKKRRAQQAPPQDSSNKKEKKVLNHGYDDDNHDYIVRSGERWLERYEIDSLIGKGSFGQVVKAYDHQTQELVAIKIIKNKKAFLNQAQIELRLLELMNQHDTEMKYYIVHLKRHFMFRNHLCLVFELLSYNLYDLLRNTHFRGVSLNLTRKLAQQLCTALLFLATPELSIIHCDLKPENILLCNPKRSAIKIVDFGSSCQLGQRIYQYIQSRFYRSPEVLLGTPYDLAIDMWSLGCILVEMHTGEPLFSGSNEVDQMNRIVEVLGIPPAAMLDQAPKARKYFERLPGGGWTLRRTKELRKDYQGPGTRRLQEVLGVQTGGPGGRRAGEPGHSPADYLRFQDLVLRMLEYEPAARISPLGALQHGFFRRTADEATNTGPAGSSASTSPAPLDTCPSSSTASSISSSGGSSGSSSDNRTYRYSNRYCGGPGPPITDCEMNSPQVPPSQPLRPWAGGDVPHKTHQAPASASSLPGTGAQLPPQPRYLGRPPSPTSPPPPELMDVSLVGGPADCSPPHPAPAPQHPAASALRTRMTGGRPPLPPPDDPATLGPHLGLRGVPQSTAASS
# [28] = biological target: Proto-oncogene tyrosine-protein kinase ROS (Homo sapiens) (UniProt P08922); assay: Inhibition of ROS1 at 3 uM
# [29] = biological target: Serine/threonine-protein kinase tousled-like 2 (Homo sapiens) (UniProt Q86UE8); assay: Inhibition of TLK2 at 3 uM
# [30] = biological target: Vascular endothelial growth factor receptor 2 (Homo sapiens) (UniProt P35968); assay: Inhibition of VEGFR2 at 3 uM
# [31] = biological target: MAP kinase-interacting serine/threonine-protein kinase 2 (Homo sapiens) (UniProt Q9HBH9); assay: Inhibition of MKNK2 at 3 uM
# [32] = biological target: Tyrosine-protein kinase receptor TYRO3 (Homo sapiens) (UniProt Q06418); assay: Inhibition of TYRO3 at 3 uM
# [33] = biological target: Cysteinyl leukotriene receptor 1 (Homo sapiens) (UniProt Q9Y271); assay: Inhibition of human CysLT1 receptor at 3 uM
# Sequence of Cysteinyl leukotriene receptor 1 (Homo sapiens) (Q9Y271 whole entry): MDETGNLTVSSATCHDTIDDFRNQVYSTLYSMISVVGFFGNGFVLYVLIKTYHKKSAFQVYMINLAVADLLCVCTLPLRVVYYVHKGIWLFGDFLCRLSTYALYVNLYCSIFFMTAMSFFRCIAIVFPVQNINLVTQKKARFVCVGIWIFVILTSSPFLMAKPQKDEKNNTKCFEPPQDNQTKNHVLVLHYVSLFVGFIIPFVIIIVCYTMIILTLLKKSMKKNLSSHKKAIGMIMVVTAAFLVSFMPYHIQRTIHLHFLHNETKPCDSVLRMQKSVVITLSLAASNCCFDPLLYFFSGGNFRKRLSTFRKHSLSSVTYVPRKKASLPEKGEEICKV
# [34] = biological target: 3-phosphoinositide-dependent protein kinase 1 (Homo sapiens) (UniProt O15530); assay: Inhibition of PDPK1 at 3 uM
# [35] = biological target: Serine/threonine-protein kinase Nek9 (Homo sapiens) (UniProt Q8TD19); assay: Inhibition of NEK9 at 3 uM
# [36] = biological target: High affinity nerve growth factor receptor (Homo sapiens) (UniProt P04629); assay: Inhibition of TRKA at 3 uM
# [37] = biological target: Mitogen-activated protein kinase 11 (Homo sapiens) (UniProt Q15759); assay: Inhibition of p38-beta at 3 uM
# [38] = biological target: Serine/threonine-protein kinase TNNI3K (Homo sapiens) (UniProt Q59H18); assay: Inhibition of TNNI3K at 3 uM
# Sequence of Serine/threonine-protein kinase TNNI3K (Homo sapiens) (Q59H18 whole entry): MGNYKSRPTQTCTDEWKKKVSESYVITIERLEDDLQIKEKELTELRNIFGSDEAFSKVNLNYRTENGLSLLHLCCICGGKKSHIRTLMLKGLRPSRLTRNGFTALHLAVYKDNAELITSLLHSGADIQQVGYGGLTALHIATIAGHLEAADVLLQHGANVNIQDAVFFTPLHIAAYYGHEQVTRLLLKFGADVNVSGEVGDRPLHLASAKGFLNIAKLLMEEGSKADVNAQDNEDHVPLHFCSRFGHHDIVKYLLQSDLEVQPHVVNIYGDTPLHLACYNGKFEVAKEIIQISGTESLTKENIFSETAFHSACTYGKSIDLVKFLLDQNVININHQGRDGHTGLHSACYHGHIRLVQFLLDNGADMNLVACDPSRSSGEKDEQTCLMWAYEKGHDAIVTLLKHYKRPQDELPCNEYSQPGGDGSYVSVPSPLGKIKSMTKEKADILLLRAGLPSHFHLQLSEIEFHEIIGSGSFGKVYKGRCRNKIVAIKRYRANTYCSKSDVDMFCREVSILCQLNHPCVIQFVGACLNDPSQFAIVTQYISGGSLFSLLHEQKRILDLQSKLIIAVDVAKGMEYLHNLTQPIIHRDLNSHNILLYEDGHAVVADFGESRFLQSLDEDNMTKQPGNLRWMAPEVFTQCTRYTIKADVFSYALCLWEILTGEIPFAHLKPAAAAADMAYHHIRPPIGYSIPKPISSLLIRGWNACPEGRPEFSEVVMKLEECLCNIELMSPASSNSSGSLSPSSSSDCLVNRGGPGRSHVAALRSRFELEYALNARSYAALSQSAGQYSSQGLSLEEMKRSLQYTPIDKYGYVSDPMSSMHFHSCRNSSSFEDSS
# [39] = biological target: Myosin-IIIb (Homo sapiens) (UniProt Q8WXR4); assay: Inhibition of MYO3B at 3 uM
# [40] = biological target: Insulin-like growth factor 1 receptor (Homo sapiens) (UniProt P08069); assay: Inhibition of IGF1R at 3 uM
# [41] = biological target: MAP/microtubule affinity-regulating kinase 4 (Homo sapiens) (UniProt Q96L34); assay: Inhibition of MARK4 at 3 uM
# Sequence of MAP/microtubule affinity-regulating kinase 4 (Homo sapiens) (Q96L34 whole entry): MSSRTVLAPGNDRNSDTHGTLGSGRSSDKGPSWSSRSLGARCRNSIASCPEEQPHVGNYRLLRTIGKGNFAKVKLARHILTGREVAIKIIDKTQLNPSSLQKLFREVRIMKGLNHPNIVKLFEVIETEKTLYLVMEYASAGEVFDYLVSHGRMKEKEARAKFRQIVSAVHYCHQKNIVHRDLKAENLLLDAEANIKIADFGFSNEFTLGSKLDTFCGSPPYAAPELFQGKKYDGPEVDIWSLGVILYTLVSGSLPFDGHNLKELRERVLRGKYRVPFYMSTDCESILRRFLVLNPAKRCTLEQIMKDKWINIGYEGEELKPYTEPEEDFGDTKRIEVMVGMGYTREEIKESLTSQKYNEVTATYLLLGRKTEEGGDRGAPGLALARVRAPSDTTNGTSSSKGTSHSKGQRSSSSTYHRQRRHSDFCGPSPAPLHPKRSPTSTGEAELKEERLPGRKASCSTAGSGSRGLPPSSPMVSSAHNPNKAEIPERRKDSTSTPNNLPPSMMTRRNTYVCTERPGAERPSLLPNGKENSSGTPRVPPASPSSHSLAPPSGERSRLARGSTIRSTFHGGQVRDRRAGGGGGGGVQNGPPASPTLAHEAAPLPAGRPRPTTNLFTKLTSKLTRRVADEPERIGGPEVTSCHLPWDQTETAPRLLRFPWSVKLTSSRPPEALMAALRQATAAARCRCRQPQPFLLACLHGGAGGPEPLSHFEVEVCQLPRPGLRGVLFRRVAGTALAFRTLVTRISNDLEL
# [42] = biological target: Serine/threonine-protein kinase 17B (Homo sapiens) (UniProt O94768); assay: Inhibition of DRAK2 at 3 uM
# [43] = biological target: Serine/threonine-protein kinase PAK 1 (Homo sapiens) (UniProt Q13153); assay: Inhibition of PAK1 at 3 uM
smiles,measurement,setting,value
CN(C)CCOc1cc(-c2cn[nH]c2)ccc1NC(=O)C1COc2ccccc2O1 (stereo unspecified) [SR-3677],inhibition,Rattus norvegicus,-4%
same,inhibition,[1],< 10%
same,inhibition,[2],3%
same,inhibition,[3],5%
same,inhibition,[4],< 10%
same,inhibition,[5],< 10%
same,inhibition,[6],< 10%
same,inhibition,[7],< 10%
same,inhibition,[8],< 10%
same,inhibition,[9],< 10%
same,inhibition,[10],< 10%
same,inhibition,[11],< 10%
same,inhibition,[12],< 10%
same,inhibition,[13],< 10%
same,inhibition,[14],< 10%
same,inhibition,[15],5%
same,inhibition,[16],< 10%
same,inhibition,[17],< 10%
same,inhibition,[18],< 10%
same,inhibition,[19],< 10%
same,inhibition,[20],3%
same,inhibition,Mus musculus,-2%
same,inhibition,[21],-1%
same,inhibition,[22],< 10%
same,inhibition,[23],-2%
same,inhibition,[24],43%
same,inhibition at 10 µM,CYP3A4,0%
same,IC50,[25],3.2 nM
same,inhibition,[26],< 10%
same,inhibition,[27],< 10%
same,inhibition,[28],< 10%
same,inhibition,[29],< 10%
same,inhibition,[30],< 10%
same,inhibition,[31],< 10%
same,inhibition,[32],< 10%
same,inhibition,[33],0%
same,inhibition,[34],< 10%
same,inhibition,[35],< 10%
same,inhibition,[36],< 10%
same,inhibition,[37],< 10%
same,inhibition,[38],< 10%
same,inhibition,[39],< 10%
same,inhibition,[40],< 10%
same,inhibition,[41],< 10%
same,inhibition,[42],< 10%
same,inhibition,[43],< 10%

# Source: ChEMBL document CHEMBL1142492 (J Med Chem, 2008)
